This is an account of results in ChEMBL document CHEMBL1142153, “Pharmacokinetics and disposition of CS-023 (RO4908463), a novel parenteral carbapenem, in animals” (Antimicrob Agents Chemother, 2007).

The subject of data set [1] is Rattus norvegicus. Briefly: Fecal excretion ratio in rat assessed as radioactivity at 10 mg/kg, iv after 7 days. The format is ADME, organism-based. The settings on record: in vivo, 168 h. On the set-up: dose 10 mg/kg, route intravenous. Put shortly: (§1)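 Rats were dosed i.v. via the tail vein with [14C]CS-023 at 10 mg/kg (4.58 MBq/kg) in saline, then kept in individual metabolic cages for separate urine and feces collection over 7 days. Samples up to 24 h were collected at around 4°C into 0.5 M MOPS pH 6.0, and feces were homogenized. Radioactivity was measured by liquid scintillation counting. Parent drug and metabolite were apportioned by silica TLC (3% NaCl:acetonitrile 2:1) with imaging-plate analysis. n=4.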

Data set [2] concerns Macaca fascicularis. Description: AUC (0-inf) in monkey assessed as radioactivity at 10 mg/kg, iv. The conditions noted are these: cynomolgus monkey, in vivo.
Data set [3] concerns Rattus norvegicus. Briefly: Biliary excretion in bile duct cannulated rat assessed as radioactivity at 10 mg/kg, iv after 48 h. The settings on record: in vivo. The data set is classed as ADME, organism-based. On the set-up: dose 10 mg/kg, route intravenous. Put shortly: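 Rats had bile-duct cannulation by laparotomy under diethyl ether and were housed in Bollman cages. They were then dosed i.v. with [14C]CS-023 at 10 mg/kg in saline. Bile was collected on ice over set intervals, and radioactivity was measured by liquid scintillation counting.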

Data set [4] deals with Rattus norvegicus. Briefly: AUC (0-inf) in rat assessed as radioactivity at 10 mg/kg, iv. The format is ADME, organism-based, Plasma. Details: time infinity, dose 10 mg/kg, route intravenous. The settings on record: in vivo. In a few lines:
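[14C]CS-023 with unlabeled drug in saline, 10 mg/kg single i.v. bolus (rats via tail vein, 4.58 MBq/kg; monkeys via cephalic vein, 3 MBq/kg). Blood drawn with heparin (rat jugular, monkey femoral vein) at set times. Plasma centrifuged at 4°C, and total radioactivity counted by liquid scintillation with tissue solubilizer. Quantitation limit was twice background.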

The test system of data set [5] is Macaca fascicularis. Briefly: Fecal excretion ratio in monkey assessed as radioactivity at 10 mg/kg, iv after 7 days. The settings on record: cynomolgus monkey, in vivo, 168 h.
For data set [6], the system named is Rattus norvegicus. Briefly: Urinary excretion ratio in rat assessed as radioactivity at 10 mg/kg, iv after 7 days. The data set is classed as ADME, organism-based, Urine. On the set-up: dose 10 mg/kg, route intravenous. The conditions noted are these: in vivo, 168 h. Put shortly:
as §1

The test system of data set [7] is Macaca fascicularis. Description: Urinary excretion ratio in monkey assessed as radioactivity at 10 mg/kg, iv after 7 days. The conditions noted are these: cynomolgus monkey, in vivo, 168 h.

Regarding `C[C@@H](O)[C@H]1C(=O)N2[C@@H]1[C@@H](C)C(S[C@H]1C[C@@H](C(=O)N3CC[C@H](NC(=O)CNC(=N)N)C3)N(C)C1)=[14C]2C(=O)O`, the Activity in the data set with Rattus norvegicus [1] is recorded as 12.5%; with Rattus norvegicus [3], 0.54%; in the data set with Macaca fascicularis [5], 7.5%; in the data set on Rattus norvegicus [6], 87.1%; in the data set on Macaca fascicularis [7], 88%. For the same compound, the AUC – broadly, concentration integrated over time – with Macaca fascicularis [2] is 87400 ng·h/mL; in the data set on Rattus norvegicus [4], 26800 ng·h/mL.
